Assay results as given in ChEMBL document CHEMBL1781943, “Molluscicidal metabolites from an assemblage of Palmyra Atoll cyanobacteria” (J Nat Prod, 2011).
Activity calls are given as the source filed them. No cut-off for these calls is given here.

How the values were obtained:
Staphylococcus aureus = experiment: Antibacterial activity against methicillin-resistant Staphylococcus aureus; format: functional, organism-based
[1] = Cytotoxicity against mouse Neuro2a cells up to 100 uM; format: cell-based; conditions: n2a
NCI-H460 = experiment: Cytotoxicity against human H460 cells up to 100 uM; format: cell-based
Candida albicans = experiment: Antifungal activity against Candida albicans; format: functional, organism-based
Biomphalaria glabrata = experiment: Molluscicidal activity against Biomphalaria glabrata assessed as mortality after 24 hrs; format: functional
Outline: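 Test organism: the snail Biomphalaria glabrata. Pure compound was made up as a 20 mg/mL stock in EtOH, and an aliquot of this stock was diluted with distilled water to give the snail exposure solution. Snails were scored for death, and LC50 values were reported.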

Row | Structure (SMILES) | Activity (Staphylococcus aureus) | Activity [1] | Activity (NCI-H460) | Activity (Candida albicans) | LC50 (Biomphalaria glabrata)
1 | COC(/C=C/CO)=C/C(=O)N1C(=O)C=C[C@@H]1C [PALMYRROLINONE] | inactive | Non-toxic | Non-toxic | inactive | 6 µM
2 | COC1=CC(=O)S[C@@H](CO)C1 [THIOPALMYRONE] | inactive | Non-toxic | Non-toxic | inactive | 8.3 µM
